# Rows were chosen to be rich in hits. Some 3.2% of all compounds tested hit in one or more screens of this group.
# MEKK2wt PB1 HTS = raises or lowers MEK5 binding to wildtype human MEKK2 PB1 domain; AID 1531; actives 1.1% (n = 290,000); bead flow cytometry, Alexa488-MEK5 binding to MEKK2 WT; actives lie on both sides; binding response (% of control), % at 10 µM; in the data active = binding response below about 67% or above about 130%; inconclusive = no clear call, values can overlap the other calls; inactive = in between
# UBC13 inh = blocks human UBC13 polyubiquitin chain formation. TR-FRET. actives 0.47% (n = 330,000). inhibition, % at 20 µM. P61088; in the data active = inhibition above about 45%, passing the limit was not always enough; inconclusive = no clear call, values can overlap the other calls
# Target sequence (P61088 whole entry, looked up): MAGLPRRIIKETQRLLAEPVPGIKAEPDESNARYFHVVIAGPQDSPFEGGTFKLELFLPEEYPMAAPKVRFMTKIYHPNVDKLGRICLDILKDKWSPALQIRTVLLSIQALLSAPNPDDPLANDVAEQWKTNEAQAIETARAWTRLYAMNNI
# Apaf-1 inh = inhibitors of human Apaf-1 apoptosome | O14727 | reconstituted apoptosome caspase-3 activity, DEVD-Rh110 fluorescence | inhibition, % at 20 µM | actives 0.71% (n = 330,000) | AID 489030; active = inhibition of at least 40% at 20 µM;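 note: plate controls were DMSO wells for no effect and DEVD-CHO caspase inhibitor wells for full effect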
#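 Assay system: Apoptosome proteins | Medium: pH 7.5 Hepes buffer with CHAPS, BSA, DTT | Also added: Cytochrome c and DEVD-Rh110 substrate | Times: 30 min plus 50 min, RT | Detection: Rhodamine 110 fluorescence at Ex 480/Em 540 nm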
# MEKK2 mut-MEK5 = signal of MEK5 binding to mutant human MEKK2 PB1 domain | bead flow cytometry, Alexa488-MEK5 binding to MEKK2 mutant | percent response, % at 10 µM | actives 0.35% (n = 290,000); in the data active = percent response above about 24%, passing the limit was not always enough
# DSG3 Ab inh = human desmoglein-3 autoantibody binding inhibition | actives 0.48% (n = 310,000) | DSG3-coupled beads, scFv-anti-DSG3-GFP binding, flow cytometry; stronger effect = lower value | binding (percent of control), % at 10 µM;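 active = binding more than 3 SD below its plate's average and above zero; inconclusive = below that plate limit but binding exactly zero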;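 note: hits lower antibody fragment binding to DSG3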
# MEKK3 PB1 HTS = MEKK3-MEK5 PB1 interaction, increase or decrease; bead-based flow cytometry, Alexa488-MEK5 binding to MEKK3; actives lie on both sides; 0 = blocked by unlabeled MEK5, 100 = vehicle; binding response (% of control), % at 10 µM; actives 1.4% (n = 290,000); AID 1529;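 active = binding response more than 3 SD above or below the average of its plate-row segment, actives on both sides; inconclusive = wells at one plate position flagged as instrument error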;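 note: Alexa488 bead fluorescence after subtracting the streptavidin-only scavenger bead signal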
# MEKK2wt confirm = raises or lowers MEK5 binding to wildtype human MEKK2, retest; binding response (% of control), % at 10 µM; actives 2.4% (n = 5,900); bead flow cytometry, Alexa488-MEK5 binding to MEKK2 WT; actives lie on both sides; shares compounds with MEKK3 PB1 HTS; in the data active = binding response below about 16% or above about 210%; inactive = in between
# MEKK2mut-MEK5 = signal of MEK5 binding to mutant human MEKK2, retest; shares compounds with MEKK3 PB1 HTS; bead flow cytometry, Alexa488-MEK5 binding to MEKK2 mutant; percent response, % at 10 µM; actives 2% (n = 5,900); AID 1893; in the data active = percent response mostly above about 71%, no sharp cut-off; inactive = mostly below about 38%;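 note: higher means compound restores mutant binding toward wildtype level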
# MEKK3 confirm = confirmation of inhibitors of MEK5 binding to human MEKK3. shares compounds with MEKK3 PB1 HTS. bead flow cytometry, Alexa488-MEK5 binding to MEKK3; stronger effect = lower value. binding response (% of control), % at 10 µM. actives 1.8% (n = 5,900). AID 1894;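 active = binding response below 72% of control, or above a set upper limit, though filed actives all read lower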;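 note: 100% = DMSO only wells and 0% = binding blocked by excess unlabeled MEK5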
# Numbers without * were called inactive; ? = inconclusive; . = no result shown; ! = not active in a repeat; [ ] = another dose, or the depositor's remark.
SMILES,MEKK2wt PB1 HTS,UBC13 inh,Apaf-1 inh,MEKK2 mut-MEK5,DSG3 Ab inh,MEKK3 PB1 HTS,MEKK2wt confirm,MEKK2mut-MEK5,MEKK3 confirm
CC1CN(S(=O)(=O)c2ccc(C(=O)N(C)C3CCCCC3)cc2)CC(C)O1 (stereo not drawn),.,12,-5,.,93,.,.,.,.
CC(=NNC(=O)c1ccncc1)c1cc(Cl)ccc1Cl,.,.,.,.,86,.,.,.,.
Fc1ccc(C(c2ccc(F)cc2)N2CCN(C/C=C/c3ccccc3)CC2)cc1,210*!,26,32,26*!,110,113,184,39,110
COc1ccc(-c2csc(Nc3cc(C)ccn3)n2)cc1OC,118,6,8,6,108,111,.,.,.
O=C(NCCCN1CCCCCC1)c1ccc2c(Cl)c3c(nc2c1)CCCC3,160*,29,26,-1,90,107,172,47,105
Cc1ccc(Cl)cc1N1CCN(C(=O)CSc2ccsc2[N+](=O)[O-])CC1,102,-4,7,0,115,133*,94,-7,95
OC(CSc1ccccc1)CN1CCN(c2ccccc2)CC1 (stereo not drawn),.,.,.,.,95,.,.,.,.
O=C(NC1CCCC1)c1ccccc1OCc1ccccc1,84,-12,15,-3,93,63*[inhibitor],145,25,111
CCOC(=O)CNC(=O)Nc1nnc(-c2ccc(OCC)cc2)o1,56,2,-5,-11,103,48*[inhibitor],97,-1,100
Cc1cc(C(=O)OCC(=O)c2cccs2)ccc1[N+](=O)[O-],.,4,13,.,103,.,.,.,.
C[C@@H]1O[C@@H](O[C@@H]2[C@@H](O)[C@H](OCCc3ccc(O)c(O)c3)O[C@H](CO)[C@H]2OC(=O)/C=C/c2ccc(O)c(O)c2)[C@H](O)[C@H](O)[C@H]1O,.,10,1,.,95,.,.,.,.
Cc1ccc(Cn2cc(SCC(=O)Nc3nccs3)c3ccccc32)cc1,96,-10,9,-5,104,101,.,.,.
COC(CNC(=O)CCc1c(C)nc2c(-c3ccc(F)cc3)c(C)nn2c1C)OC,99,-4,6,1,96,101,.,.,.
O=C(CN1CCN(Cc2ccc3c(c2)OCO3)CC1)N1CCc2[nH]c3ccc(F)cc3c2C1,129,15,2,32*,104,110,118,9,105
CC(C)n1cnc2c(NCc3ccccc3)cc(Cc3ccc(F)cc3)cc21,.,21,25,.,.,.,.,.,.
Cc1cc(Cl)ccc1OCC(=O)NC(=S)Nc1ccccc1N1CCOCC1,102,-8,1,-1,110,148*,97,-2,103
Cc1ccc(/C=N/NC(=O)c2cccc([N+](=O)[O-])c2)o1,105,.,.,4,98,133*,115,10,104
COc1cc(C(=O)NCc2nnc(SCC(=O)NC3CCCC3)o2)cc(OC)c1OC,94,-1,-11,-2,102,96,.,.,.
O=C(NC1(C(F)(F)F)N=C(c2ccccc2)NC1=O)c1ccccc1 (stereo not drawn),98,-3,1,-1,101,99,.,.,.
CCOC(=O)c1c(CSCc2ccccc2)oc2ccc(O)c(CN(C)C)c12,137*,24,-10,18,92,104,139,21,106
COc1ccc(CCN2CCCC(CN(C)Cc3cc(Cl)c(O)c(OC)c3)C2)cc1 (stereo not drawn),135*,-2,-5,25*,115,112,132,24,107
O=C1c2ccccc2C(=O)N1OCCOCCOCCBr,-2.0*[inhibitor],8,-17,-26,87,1.0*[inhibitor],102,2,102
COc1cc(/C=N\NC(=O)CNC(=O)C2COc3ccccc3O2)ccc1O (stereo not drawn),170*,-5,9,29,100,134*,95,-2,97
CC1CCCCN1CCNC(=O)c1cc2c(-c3ccccc3F)nn(C)c2s1 (stereo not drawn),128,10,18,24*,104,112,118,33,105
COc1cc2ccc(C=O)cc2cc1OC,.,.,.,.,98,.,.,.,.
SMILES,MEKK2wt PB1 HTS,UBC13 inh,Apaf-1 inh,MEKK2 mut-MEK5,DSG3 Ab inh,MEKK3 PB1 HTS,MEKK2wt confirm,MEKK2mut-MEK5,MEKK3 confirm
Cc1cc(NC(=O)c2ccccc2O)nc(C)n1,105,2,-3,2,101,104,.,.,.
O=C(O)CC(NC(=O)C1c2ccccc2Oc2ccccc21)c1ccc(OC2CCCC2)cc1 (stereo not drawn),93,-5,-2,-7,103,96,.,.,.
CN(C(=O)CSc1nc2scc(-c3ccccc3)c2c(=O)[nH]1)c1ccccc1,.,-18,20,.,102,.,.,.,.
Cc1nc2ccc(NC(=O)c3nn(CC(C)C)c(=O)c4ccccc34)cc2s1,108,16,17,0,130,148*,94,-3,98
Nc1c2c(nc3sc4c(c13)CCCCC4)CCCCC2,111,11,7,1,121,139*,107,2,101
Clc1ccc2c(N/N=C/c3cccc(Br)c3)ccnc2c1,121,.,.,1,112,88,.,.,.
Cc1nc2cc(NC(=O)N3CCCC3)ccc2n1C,77,10,-13,-13,113,90,.,.,.
COc1ccccc1OCCC(=O)OCC(=O)Nc1ccc(Br)cc1,108,13,1,1,98,134*,102,2,103
COc1ccc(S(=O)(=O)Oc2ccccc2C(=S)N2CCOCC2)cc1,105,-4,16,5,.,102,.,.,.
Cc1cccc(Nc2nnc(SCC(=O)NC3CCCc4ccccc43)s2)c1 (stereo not drawn),3.0*[inhibitor],0,24,-4,99,3.0*[inhibitor],104,-4,100
COc1cc(-n2c(=O)c3ccccc3n(Cc3cccc(F)c3)c2=O)cc(OC)c1OC,73,-4,1,-9,103,59,.,.,.
CC(C)Oc1ccc(S(=O)(=O)N2CCOCC2)cc1NC(=O)CSC(=S)N1CCCC1,.,.,.,.,96,.,.,.,.
COc1ccc(-c2coc3cc(O)cc(O)c3c2=O)cc1OC,116,8,-23,30,95,132*,105,-4,104

# Compound activity (PubChem)
